Molecules are shown by their SMILES. Like-named read-outs stand apart in the source and are kept apart here.

In general, Papp refers to the rate of passage across a membrane or cell layer, normalised by area and donor concentration. Higher therefore signals fast passage. As usually defined, the logP is the decadic logarithm of the partition coefficient of the neutral form, usually between octanol and water. One may read the Km as the concentration of substrate that gives half-maximal velocity. By fraction unbound is commonly meant the share of the substance not bound to proteins or other matrix.

Data set [1] in a line: Madin-Darby Canine Kidney II permeability measurement. The data set is classed as in vitro ADME. The settings on record: dog, MDCK.
The conditions of data set [2]: adults with solid tumors; cited from earlier work.
Another data set has as its system CYP2C19. As to the kind of experiment: CYP2C19 contribution to selumetinib clearance. Set-up: species or system human.
The test system of another data set is CYP3A. Briefly: CYP3A contribution to selumetinib clearance. Also on record: species or system human.
Data set [3] in a line: Physicochemical parameters.
For data set [4] the following is noted: cited from earlier work.
For data set [5] the following is noted: single oral dose, healthy adult subjects; cited from earlier work.
For data set [6] the following is noted: coadministration with rifampicin vs selumetinib alone; cited from earlier work.
The nature of data set [7]: PBPK model absorption/distribution input parameters. Also on record: species or system human. The settings on record: Estimated based on observed Cmax and PK profile (Study NCT02093728). In short, it runs like this: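 Minimal 4-compartment PBPK model in Simcyp v17 with first-order absorption and a single adjusting compartment (intercompartmental clearance 8 L/h, from a population PK model). Compartment volume was fitted to observed Cmax and profile from a healthy-volunteer trial: 10 × 10 virtual subjects aged 18–44 years given a single oral 25 mg dose.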

The subject of the next data set is P-glycoprotein (P-gp). As to the kind of experiment: P-gp transport kinetics. The data set is classed as in vitro ADME. The settings on record: not told. In short, it runs like this: (§1)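 Intestinal P-gp kinetics were estimated by the Troutman–Thakker approach, assuming one-site saturable Michaelis–Menten kinetics, with intrinsic clearance derived from Jmax and Km. The values were placed at the intestinal apical site (ADAM absorption, minimal PBPK) and at the hepatic canalicular site (full PBPK, tissue:plasma Kp 0.4).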

For another data set, the system named is P‐glycoprotein (P‐gp). As to the kind of experiment: P-gp transport kinetics. The data set is classed as in vitro ADME. The gist of the method: as §1
For data set [8] the following is noted: cited from earlier work. This is another data set of the same source.
The conditions of data set [9]: cited from earlier work. This is another data set of the same source.
Data set [10] in a line: Blood-to-plasma ratio and plasma protein binding. The data set is classed as in vitro ADME.

`Cn1cnc2c(F)c(Nc3ccc(Br)cc3Cl)c(C(=O)NOCCO)cc21` [selumetinib] had a Papp in data set [1] of 37.7 ×10⁻⁶ cm/s. Moreover, the maximum tolerated dose in data set [2] was 75 mg; in data set [4] (pediatric SPRINT phase 1, twice daily), 25 mg/m^2. In addition, in the data set with CYP2C19 (Retrograde from CLpo 19.6 L/h, fm 15%), the “CYP2C19 CLint” value was 3.335 µL/min/pmol. Also, the “fm (fraction metabolized) by CYP2C19” value in the data set on CYP2C19 (assigned according to DDI study with fluconazole) amounted to 15%. In addition, the “CYP3A CLint” value with CYP3A (Retrograde from CLpo 19.6 L/h, fm 25%) came out at 0.568 µL/min/pmol. In addition, the “fm (fraction metabolized) by CYP3A” value in the data set on CYP3A (assigned according to DDI study with itraconazole) was found to be 25%. The molecule also came in with a logP in data set [3] of 3.88. Besides, the “observed exposure (AUC from time 0 to 12 hours)” value in [4] (SPRINT phase 2 cohort, 25 mg/m^2) was 2009 ng·h/mL. In data set [4] (pediatric patients, single oral dose), the “terminal elimination half‐life” value was “≈ 6 hours”. Also, the “absolute (oral) bioavailability” value in data set [5] is reported as 62%. Also, the “decrease in AUC” value in [6] was 51%. The “reduction in Cmax” value in [6] is recorded as 26%. Moreover, in data set [7], the “Vsac (volume of single adjusting compartment)” value is 1 L/kg. Also, in the data set with P-glycoprotein (P-gp), the Km worked out at 15.8 µM. Further, the “maximal carrier‐mediated flux (Jmax)” value in the data set on P‐glycoprotein (P‐gp) (estimated, one‐site Michaelis‐Menten saturable kinetics) is on record as 9.9 pmol/min. The “P‐gp intrinsic clearance” value with P‐glycoprotein (P‐gp) (from Jmax and Km) came out at 0.62 µL/min. Moreover, the “fraction of absorption (Oral dose → First pass)” value in data set [8] (oral dose) is given as > 71%. The “dose eliminated as unchanged in urine” value in [8] (renal elimination) is given as < 1 % of dose. In addition, the “Observed geomean AUC (CV%)” value in [9] (25 mg dose+fluconazole) is reported as 1770 ng·h/mL; in [9] (25 mg dose+itraconazole), 1760 ng·h/mL; in data set [9] (25 mg single oral dose alone, healthy volunteers) it was 1180 ng·h/mL. Besides, the “B:P (blood‐to‐plasma ratio)” value in data set [10] (Report KPJ003) came out at 0.625. For the same molecule, the fraction unbound in data set [10] (plasma) worked out at 0.016.
